Bioassay records (PubChem)
The list is not random: actives were taken first. Their share in the collection is about 4.1%.
ATG4B inh: ATG4B protease inhibitors, primary screen, biochemical, fluorescence, uHTS. actives 0.51% (n = 340,000). Cysteine protease ATG4B (Homo sapiens), Q9Y4P1. ATG4B cleavage of LC3-PLA2, NBD-HPC fluorescence, 1 h. AID 504462, 2011. inhibition, % at 8.33 µM; in the data active = inhibition above about 40%
Target sequence (Q9Y4P1 whole entry, looked up): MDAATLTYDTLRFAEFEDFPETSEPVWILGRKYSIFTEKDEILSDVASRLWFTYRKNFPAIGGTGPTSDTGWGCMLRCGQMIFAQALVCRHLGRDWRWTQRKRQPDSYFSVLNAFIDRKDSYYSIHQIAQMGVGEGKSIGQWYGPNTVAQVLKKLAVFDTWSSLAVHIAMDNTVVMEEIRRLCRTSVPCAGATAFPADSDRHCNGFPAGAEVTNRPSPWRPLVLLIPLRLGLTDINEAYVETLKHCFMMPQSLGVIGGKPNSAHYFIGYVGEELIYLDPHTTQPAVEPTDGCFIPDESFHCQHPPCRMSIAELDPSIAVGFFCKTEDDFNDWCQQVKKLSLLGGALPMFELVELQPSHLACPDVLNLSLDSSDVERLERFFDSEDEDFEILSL
MC4R barr agon: MC4R agonists recruiting beta-arrestin, primary screen, cell-based, luminescence, agonist arm of biased-ligand search | activation, % at 8.9 µM | actives 0.98% (n = 360,000) | Melanocortin receptor 4 (Homo sapiens), P32245 | U2OS MC4R beta-arrestin complementation; percent of melanotan II response, DMSO zero;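 active = activation above a per-plate cutoff, the mean activation of sample wells on that plate plus 3 SD, cut at about 8% in these data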
Target sequence (P32245 whole entry, looked up): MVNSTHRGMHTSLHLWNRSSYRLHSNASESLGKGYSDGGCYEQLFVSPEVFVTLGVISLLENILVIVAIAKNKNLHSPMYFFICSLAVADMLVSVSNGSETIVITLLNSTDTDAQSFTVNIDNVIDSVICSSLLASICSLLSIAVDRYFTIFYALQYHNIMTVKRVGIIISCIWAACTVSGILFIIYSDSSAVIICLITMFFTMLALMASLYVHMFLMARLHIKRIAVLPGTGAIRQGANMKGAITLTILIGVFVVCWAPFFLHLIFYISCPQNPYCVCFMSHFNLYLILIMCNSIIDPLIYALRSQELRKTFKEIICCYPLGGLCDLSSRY
SMARCA2 activ: SMARCA2 (BRM) function activators, primary screen, cell-based, luminescence, high throughput; MG213 cells, MMTV-luciferase reporter, dexamethasone, overnight; activation, % at 9.1 µM; actives 1% (n = 370,000); AID 652017, 2013; in the data active = activation above about 7.8%;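 also: 0% = vehicle wells and 100% = reference activator wells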
MPTP block: mitochondrial permeability transition pore inhibitors, primary screen, biochemical, isolated mouse mitochondria, absorbance; Ca2+ swelling absorbance, 30 min; inhibition, % at 10 µM; actives 1.4% (n = 360,000);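 active = inhibition of 50% or more, scaled per plate between neutral and stimulator controls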;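 also: 0% = DMSO wells given calcium and 100% = 1 mM EGTA wells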
MC4R antag cAMP: MC4R antagonists of cAMP signaling, primary screen, cell-based, TR-FRET, antagonist arm of biased-ligand search; Melanocortin receptor 4 (Homo sapiens), P32245; MC4R-expressing cells, MTII-stimulated cAMP, LANCE TR-FRET; inhibition, % at 6.5 µM; actives 0.48% (n = 360,000); AID 540295, 2011;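 active = inhibition above its plate's cutoff, the mean of tested wells on that plate plus 3 SD, cut at about 29% in these data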;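 also: 0% = Melanotan II alone and 100% = Melanotan II plus saturating MCL0020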
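material = U2OS cells stably expressing human melanocortin 4 receptor (MC4R) | also added = Melanotan II challenge | dosing = single nominal compound dose of 6.5 µM | detection = TR-FRET with Eu-cAMP and labeled anti-cAMP, 671 nm | replication = singlicate | timing = compound 30 min, challenge 1 h, detection 1 h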
MPTP counter: fluorescence retest of MPTP screen hits in isolated mitochondria, single concentration. shares compounds with MPTP block. actives 78% (n = 5,000). inhibition, % at 10 µM. membrane potential, Rhodamine 123 fluorescence; in the data active = inhibition above about 22%;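 also: 0% = DMSO vehicle and 100% = positive control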
* marks the source's active call; other numbers are inactive results; nt = not tested or not shown.

SMILES | ATG4B inh | MC4R barr agon | SMARCA2 activ | MPTP block | MC4R antag cAMP | MPTP counter
Cc1sc2ncnc(N3CCN(S(=O)(=O)c4ccc(C(C)(C)C)cc4)CC3)c2c1C | 0.5 | -1.0 | -2.4 | 100.5* | 3.2 | 100.4*
N/C(=N\N=C/c1ccc(F)cc1)N/N=C\c1ccc(F)cc1 | -7.6 | -0.5 | 1.1 | 3.9 | 15.3 | nt
CC(C)(C)S(=O)N1C[C@@H]2CC(=O)C(c3ccccc3)=C2[C@H]1CCO (stereo partly specified) | nt | nt | -4.1 | nt | nt | nt
Oc1c(Cl)cc(Cl)cc1/C=C/c1ccc2cccc(O)c2n1 | 30.4 | -4.9 | -1.2 | 97.5* | 16.3 | 74.1*
Cc1cc(NC(=O)CSc2nc(CCC3CCCC3)nc3ccccc23)no1 | -1.4 | 4.6 | -1.3 | -0.1 | 11.8 | nt
COc1ccc(-n2c(SCC(=O)NCCCSC)nnc2-c2ccncc2)cc1 | nt | nt | 3.8 | nt | nt | nt
CCOC(=O)c1c(C)[nH]c(C(=O)N/N=C/c2cc([N+](=O)[O-])ccc2O)c1C | 2.4 | -2.1 | -1.3 | 56.4* | -8.5 | 10.6
CC1=CC(=O)C=C(C)C1=NOS(=O)(=O)c1ccccc1 | -2.2 | 6.4 | 3.4 | 103.3* | 22.4 | 90.0*
CCN(c1ccccc1)S(=O)(=O)c1cc(C(=O)Nc2ccc(F)c(F)c2)ccc1F | -1.8 | 3.6 | -6.8 | 91.4* | 7.7 | 81.2*
COc1ccc(CN2CN3Cc4cc(OC)ccc4C3CS2(=O)=O)cc1 (stereo unspecified) | nt | nt | -0.7 | nt | nt | nt
C[C@H]1COc2cc(Br)ccc2S(=O)(=O)N1Cc1cn(Cc2ccccc2)nn1 | nt | nt | -0.8 | nt | nt | nt
COc1ccc(N=C(C)C2=C(O)c3ccccc3C2=O)cc1 | 15.3 | 2.8 | 3.4 | 0.1 | 5.3 | nt
O=C(NNC(=O)c1ccc(Cl)cc1Cl)c1ccncc1 | -1.3 | 1.6 | -2.3 | -1.3 | -1.4 | nt
Cn1cnnc1SCC(=O)Nc1ccccc1Sc1ccccc1 | -1.9 | -1.0 | 0.8 | -0.8 | 0.9 | nt
O=C(Nc1cccc(F)c1)Nc1cccc(Cl)c1 | 12.4 | 3.3 | -3.1 | 87.8* | -0.8 | 80.4*
CSc1ccccc1CNc1nc(NCC2CC2)nc2ccsc12 | nt | -0.1 | -8.1 | 91.2* | -9.9 | 102.3*
CCCCc1c(-c2ccccc2OC)ncn1Cc1ccccc1C | nt | nt | -7.1 | nt | nt | nt
CC(=O)Nc1ccc(C(=O)Nc2cccc(S(=O)(=O)N(C)c3ccccc3)c2)cc1 | -7.7 | 0.8 | 1.4 | -1.1 | 8.4 | nt
COc1ccc(-c2noc(CSc3nc(N)cc(=O)[nH]3)n2)cc1 | -2.0 | -3.4 | -2.3 | 73.5* | -2.3 | 45.2*
O=C(Nc1cc(Cl)cc(Cl)c1)N1CCCC1 | -1.4 | -3.5 | -0.4 | 97.8* | 4.3 | 93.3*
O=c1oc2ccccc2c(O)c1CN1CCCCC1 | -1.6 | 2.1 | -1.5 | 20.2 | 17.7 | nt
O=C(Nc1ccc(Cl)cc1)Nc1ccccc1Sc1ncc([N+](=O)[O-])s1 | 0.7 | -2.5 | 3.6 | 85.8* | -6.8 | 72.8*
O=C(CSc1nc2ccc(Cl)cc2[nH]1)NCCc1ccccc1 | 5.3 | 2.2 | -2.9 | -17.0 | -2.5 | nt
COc1cccc(/C=C2\CC3(OC(=O)c4ccc(F)cc4)CCCN2C3)c1 (stereo unspecified) | nt | nt | -1.1 | nt | nt | nt
CCCCCOc1ccc(Br)cc1CSC(=N)N | 15.8 | 1.9 | -8.6 | 68.2* | -23.0 | 105.3*
SMILES | ATG4B inh | MC4R barr agon | SMARCA2 activ | MPTP block | MC4R antag cAMP | MPTP counter
Clc1cccc(-c2noc3ncnc(Nc4ccc5c(c4)OCO5)c23)c1 | 3.8 | 0.2 | 0.2 | 0.0 | 4.8 | nt
CC(=O)c1cc(-c2ccccc2)c(=O)n2c1CCC2 | nt | nt | -0.1 | nt | nt | nt
O=C(CSc1nc(-c2ccco2)cc(C(F)(F)F)n1)Nc1ccc(C(=O)N2CCCCC2)cc1 | -0.5 | 0.1 | -1.1 | 53.8* | 3.2 | 92.4*
CCCCOc1ccc(C(=O)NC2CCCCN(Cc3cccc(C(F)(F)F)c3)C2=O)cc1 (stereo unspecified) | nt | nt | -4.8 | nt | nt | nt
CCCOc1ccc(C(=O)NNC(=S)NC(=O)c2cc(-c3ccc(Cl)cc3)nc3ccccc23)cc1 | 1.1 | -11.1 | -3.0 | 93.3* | -7.3 | 20.2*
CCCCN1CC(N2CCCC2)CS1(=O)=O (stereo unspecified) | nt | nt | -4.6 | nt | nt | nt
Cc1cc(/C=C2/SC(=S)N(c3ccc([N+](=O)[O-])cc3)C2=O)c(C)n1-c1cccnc1 | 2.2 | -2.6 | -5.7 | 94.7* | 6.2 | 94.7*
CCN(C)C(=O)CN1C(=O)C2CCCCN2C(=O)c2ccccc21 (stereo unspecified) | nt | nt | -5.7 | nt | nt | nt
Cc1ccc(NC(=O)COc2ccccc2CNC(C)(C)CC(C)(C)C)cc1 | -3.1 | 3.5 | -2.2 | 50.1* | 4.2 | 33.5*
O=C(Nc1ccc(F)cc1)C1C2CCC3C(CCC21)C3(Cl)Cl (stereo unspecified) | -1.1 | 1.8 | -0.6 | 61.7* | 1.7 | 73.6*
N#CC1(C#N)CC(C=O)=C(N)C1(C#N)CC(=O)C12CC3CC(CC(C3)C1)C2 (stereo unspecified) | -5.9 | 0.5 | -4.6 | 72.7* | 12.2 | 55.1*
CCOC(=O)C1CCN(C(=O)Nc2cccc(Cl)c2)CC1 | 0.9 | 0.5 | -4.5 | 1.7 | 10.8 | nt
Cc1csc2ncnc(N3CCN(C(=S)Nc4ccc(F)cc4F)CC3)c12 | -5.0 | 0.7 | -4.3 | 82.5* | 5.5 | 74.6*
COc1cc(CNc2ccc(O)cc2)cc(Br)c1OCc1ccccc1F | 19.1 | 2.7 | nt | 5.2 | -12.7 | nt
CCCC[C@H]1C2CC(OC(=O)Nc3ccc(Cl)cc3)C(C2)[C@H]2CCCCN21 (stereo partly specified) | nt | nt | -4.4 | nt | nt | nt
COC(=O)[C@H]1C[C@@]2(N3CCCCC3)c3ccccc3N(S(=O)(=O)c3ccccc3)[C@H]2N1 | nt | nt | -4.4 | nt | nt | nt
CCOC(=O)c1nc2sc3c(c2c(=O)[nH]1)CCC(C)C3 (stereo unspecified) | 4.9 | 1.3 | -0.1 | 1.4 | 3.1 | nt
CCCCCN1CCCCC(NC(=O)CSc2ccccc2)C1=O (stereo unspecified) | nt | nt | -0.1 | nt | nt | nt
COc1ccc(C(=O)C2CCCN(Cc3cccn3-c3ccc(Cl)cn3)C2)c(OC)c1 (stereo unspecified) | -4.9 | -2.4 | 1.3 | 75.6* | 6.5 | 98.6*
Cc1ccc(Cn2cc(CN3[C@H](CC(C)C)COc4cc(Br)ccc4S3(=O)=O)nn2)cc1 | nt | nt | 6.0 | nt | nt | nt
COc1ccc(CN(CCCN2CCOCC2)C(=O)Nc2cccc(Cl)c2)cc1OC | 2.0 | 2.0 | 0.3 | 2.9 | 1.4 | nt
